Source: PubChem (The Scripps Research Institute Molecular Screening Center)
SIAE inh – human SIAE inhibitors, primary screen, biochemical, fluorescence polarization, FP-Rh probe, 1536-well HTS; Sialate O-acetylesterase (Homo sapiens), Q9HAT2; SIAE FP-Rh probe binding; inhibition, % at 9.66 µM; 370,000 compounds, 0.69% hits; AID 1053197, 2014;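 active = inhibition above a cutoff: mean of compounds within the control limits plus 3 SD of those, cut at about 17% in these data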;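 note: 0% = plate median of compound wells and 100% = probe without SIAE protein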
HTRA1 inh – HTRA1 serine protease inhibitors, primary screen, biochemical, fluorescence polarization, HTS. Q92743. recombinant HTRA1, FP-rhodamine activity-based probe. inhibition, % at 5.96 µM. 340,000 compounds, 0.5% hits. AID 504803, 2011; in the data active = inhibition above about 36%;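 note: 0% = enzyme with DMSO and 100% = wells lacking enzyme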
Target sequence (Q92743 whole entry, looked up): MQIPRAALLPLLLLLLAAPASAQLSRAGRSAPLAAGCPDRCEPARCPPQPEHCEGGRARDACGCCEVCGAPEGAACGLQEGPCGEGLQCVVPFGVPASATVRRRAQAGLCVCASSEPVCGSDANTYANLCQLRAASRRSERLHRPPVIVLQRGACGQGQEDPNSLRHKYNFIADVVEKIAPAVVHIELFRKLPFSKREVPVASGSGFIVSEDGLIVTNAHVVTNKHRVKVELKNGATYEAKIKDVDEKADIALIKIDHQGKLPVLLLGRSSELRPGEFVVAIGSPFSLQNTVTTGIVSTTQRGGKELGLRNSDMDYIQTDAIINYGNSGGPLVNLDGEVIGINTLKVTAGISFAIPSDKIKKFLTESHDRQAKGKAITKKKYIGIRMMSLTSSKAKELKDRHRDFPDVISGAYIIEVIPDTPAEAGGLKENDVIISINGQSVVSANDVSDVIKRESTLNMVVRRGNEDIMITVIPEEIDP
mABHD4 FP – ABHD4 inhibitors, primary screen, biochemical, fluorescence polarization, mouse | inhibition, % at 8.92 µM | AID 720543, 2013 | (Lyso)-N-acylphosphatidylethanolamine lipase (Mus musculus), Q8VD66 | 370,000 compounds, 0.54% hits | purified mABHD4, FP-Rh probe fluorescence polarization;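 active = inhibition exceeding the mean over every tested compound plus 3 SD, cut at about 30% in these data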;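 note: 0% = plate median of compound wells and 100% = S159A mutant with DMSO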
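Assay system: wild-type mouse ABHD4 protein; compound: single nominal dose of 8.92 µM, 0.89% DMSO final; schedule: 45 min + 60 min at 25 °C; measured by: FP readout, ex 525 nm / em 598 nm; evaluation: % inhibition of FP-Rh probe binding versus controls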
RBBP9 inh – human RBBP9 inhibitors, primary screen, biochemical, fluorescence polarization, FP-Rh probe, HTS | AID 1515, 2009 | 220,000 compounds, 0.2% hits | Serine hydrolase RBBP9 (Homo sapiens), O75884 | recombinant RBBP9 | inhibition, % at 7.94 µM;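 active = inhibition above the campaign mean of all tested compounds plus 3 SD, cut at about 14% in these data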;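 note: plate controls were DMSO wells with RBBP9 for no effect and wells lacking RBBP9 protein for full effect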
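Material: RBBP9 protein. Amount: RBBP9 at 2.5 µM in dispensed solution, before mixing. Schedule: 30 min then 45 min, 25 °C. Medium: Tris buffer pH 8.0, NaCl, Pluronic. Measured by: fluorescence polarization. Measure: percent inhibition from mP, scaled between DMSO and no-protein wells. Replication: one well per compound.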
HTRA1 conf – HTRA1 protease inhibitors, retest, confirmation, biochemical, fluorescence polarization; shares compounds with HTRA1 inh; recombinant HTRA1, FP-rhodamine activity-based probe; inhibition, % at 5.96 µM; 1,600 compounds, 66% hits; AID 540248, 2011;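 active = mean inhibition over three repeats above a set limit taken from the earlier primary screen, cut at about 37% in these data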;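 note: 0% = HTRA1 with DMSO and 100% = wells lacking HTRA1; inhibitors block probe binding so polarization drops and inhibition rises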
The depositor's hits bear a star; . = not tested or not shown. Hits are enriched below; roughly 1.4% of the tested compounds scored in any of these assays.

SMILES	SIAE inh	HTRA1 inh	mABHD4 FP	RBBP9 inh	HTRA1 conf
Oc1c(CN2CCCCC2)ccc2cccnc12	7	73*	22	.	69*
O=[N+]([O-])c1ccc2c(c1Nc1ccccc1)=NC1(CCCCC1)N=2	3	15	7	-2	.
COc1ccc2c(c1)c(C(=O)N/N=C/c1ccc(O)c(O)c1)c(C)n2C	-3	43*	16	-9	64*
C#CCNC(=O)C[C@H]1C[C@@]2(C(=O)OC)C(=C[C@H](C(C)C)O[C@@H]2C2CC2)N(CCCCCCCC)C1=O	8	.	-4	.	.
COC(=O)[C@]12C[C@H](CC(=O)NCc3cccc(C(F)(F)F)c3)C(=O)N(CCc3ccc(OC)c(OC)c3)C1=C[C@H](COCc1ccccc1)O[C@@H]2C	-4	.	-10	.	.
CCCn1c(/C=N/Nc2nc3ccccc3[nH]2)nc2ccccc21	13	34	14	-1	.
Cc1cc2cc(CNC(=S)Nc3ccc(OC(F)F)cc3)ccc2n1C	4	52*	13	1	5
C[C@H](NS(=O)(=O)c1ccc(Cl)cc1)C(=O)OCC(=O)c1ccc[nH]1	-3	38*	-5	-4	-1
CCCCC(CC)CN=C(N)NC(N)=NCCCCCCN=C(N)NC(N)=NCC(CC)CCCC (configuration not stated)	.	55*	.	.	93*
C=CCOc1ccc(C2OC34CCCCC3C(C#N)(C#N)C2(C#N)C(=N)O4)cc1 (configuration not stated)	.	38*	.	4	-3
CS(=O)(=O)Nc1ccccc1-c1cccc2nccn12	5	.	1	.	.
CCCC(=O)NC(c1ccc(Cl)cc1Cl)c1ccc2cccnc2c1O (configuration not stated)	15	53*	18	.	56*
Cn1nnnc1SCC(=O)Nc1ccc(Oc2ccccc2)cc1	2	-6	-8	5	.
C/C(=N\NC(=O)CSc1nc2ccccc2o1)c1cccc(O)c1	4	51*	8	-4	-1
CC(C)c1ccc(NC(=O)C2(C)Cc3c(-c4cccc(C(F)(F)F)c4)ccnc3O2)cc1 (configuration not stated)	-6	.	6	.	.
COc1cccc(N2CCN(c3ncnc4c3[nH]c3ccccc34)CC2C)c1 (configuration not stated)	11	.	15	-7	.
O=[N+]([O-])c1ccc(O)c(C=Nc2cccc3ccccc23)c1	6	7	2	.	.
O=C(N/N=C/c1ccc(O)c(O)c1)N/N=C/c1ccc(O)c(O)c1	-12	38*	27	.	19
COc1ccc2nc(C)cc(SCC(=O)N/N=C/c3ccc(O)c(O)c3)c2c1	-5	38*	18	-13	59*
Oc1ccc(N=Nc2ccccc2C(F)(F)F)c2cccnc12	2	54*	7	.	75*
CNc1c(NS(=O)(=O)c2ccc(Cl)s2)c(=O)oc2ccccc12	2	129*	-2	.	14
CCCCC1=CC2=CC(=O)C(C)(OC(=O)CC)C(=O)C2=CN1CCc1c[nH]c2ccccc12 (configuration not stated)	6	51*	15	.	36*
c1cnc(SCC2CCCCC2)c(-c2nc3ccccc3[nH]2)c1	-6	.	0	.	.
CC(CCN1CCC(C(O)(c2ccccc2)c2ccccc2)CC1)Oc1cccc(C(F)(F)F)c1 (configuration not stated)	-2	.	16	.	.
CSCC[C@@H](CO)NC(=O)[C@H]1O[C@@H](n2ccc(=O)[nH]c2=O)[C@H](O)[C@@H]1O	3	.	6	.	.
SMILES	SIAE inh	HTRA1 inh	mABHD4 FP	RBBP9 inh	HTRA1 conf
COc1cccc(CN2CCNC(=O)C2CC(=O)NCCn2cccn2)c1OC (configuration not stated)	4	4	8	4	.
CCn1c(=O)c(C(=O)CN2c3ccccc3CC2C)c(N)n(Cc2ccccc2)c1=O (configuration not stated)	4	38*	11	-5	6
CC1CCN(C(=O)c2nc[nH]c2C(=O)N2CCC(C)CC2)CC1	-8	-3	-7	.	.
CN=c1scc(-c2ccc(F)cc2)n1/N=C/c1ccc(O)c(O)c1	6	64*	33*	2	69*
Brc1cc2c(cc1C1Nc3ccccc3C3C=CCC31)OCO2 (configuration not stated)	8	-2	5	0	.
CCN(CC)c1ccc(C=Nc2ccc(C)cc2C)c(O)c1	10	5	6	-5	.
COc1cc(CNc2ccc(N3CCCCC3)cc2)ccc1OCC(=O)NC(C)(C)C	7	41*	27	.	8
Cc1cc(C(=O)OCC(=O)NC2CCCCC2C)c2ccccc2n1 (configuration not stated)	-3	3	6	.	.
C=Cc1cnc([N+](=O)[O-])n1C	-9	2	-5	.	.
Cc1[nH][nH]c(=O)c1C(c1cc(Br)ccc1O)c1c(C)[nH][nH]c1=O	6	2	8	.	.
COc1ccc(OCC(O)CNC(=O)c2c(-c3ccccc3)noc2C)cc1 (configuration not stated)	11	1	0	-4	.
COc1ccc(-n2c(C)cc(-c3csc(N)n3)c2C)cc1	14	39*	21	-4	32
Cc1cccc(NC(=O)Oc2ccc(Cl)c3cccnc23)c1	11	54*	-1	.	41*
CCCCCCCCCCCCC/C=C/[C@@H](O)[C@@H](N)CO	-1	38*	20	.	67*
COC(=O)C1=NN(C(=O)c2cccc(Br)c2)C(O)(c2ccc(Cl)cc2)C1 (configuration not stated)	3	66*	9	-7	65*
FC(F)(F)c1ccccc1Cc1c(-c2ccco2)nc2c3ccccc3ccn12	-11	.	-3	.	.
Cc1cc2c(N=O)c(NO)ccc2[nH]1	.	40*	.	9	74*
O=C(c1ccc(Cl)cc1[N+](=O)[O-])N1CCN(c2ccccn2)CC1	-4	2	-11	2	.
CCC(C)Nc1ccc(NC(C)CC)cc1 (configuration not stated)	.	67*	.	.	75*
Cc1ccc(N/C(N)=N/c2nc(C)cc(C)n2)cc1	-6	3	8	-3	.
CC(C)NC(=S)N/N=C/c1cc(Br)ccc1O	16	37*	8	-7	49*
CC1CCCC(C)N1C(=O)COC(=O)CCC(=O)c1ccc(F)cc1 (configuration not stated)	-6	-3	-4	.	.
